# Compound activity from PubChem BioAssay.
# Shown are actives, neighbours in structure and some others; about 2% of the full set was active somewhere.
# LEDGF integ inh: blocks HIV-1 LEDGF/p75-dependent DNA integration; hit rate 0.64% among 370,000; inhibition, % at 3.7 µM; TR-FRET IN-LEDGF/p75 DNA integration, Eu/Cy5;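 active means inhibition above the screen-wide mean plus 3 SD, cut at about 13% in these data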;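 further: signal is the Cy5 over europium emission ratio at 671 and 618 nm; 0% = plate median of compound wells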
# TDP2 inh: TDP2 (human) inhibition, absorbance primary screen; O95551; recombinant TDP2, T5PNP hydrolysis, p-nitrophenol absorbance 415 nm; inhibition, % at 12.8 µM; hit rate 0.34% among 370,000;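 active means inhibition above the mean of all tested compounds plus 3 SD, set per campaign, cut at about 25% in these data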;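 further: 0% = DMSO with enzyme and 100% = buffer with substrate but no TDP2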
#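 System: recombinant human TDP2 / Amount: 120 nM TDP2 per well / Also added: 5 mM T5PNP chromogenic substrate / Doses: 12.8 µM single point, 1% DMSO / Incubation: 2 h at 37 °C / Detection: p-Nitrophenol epi absorbance / Evaluation: % inhibition relative to enzyme-containing and enzyme-free wells / Repeats: singlicate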
# MBD2 DNA inh: inhibitors of human MBD2 binding to methylated oligonucleotide; TR-FRET; Q9UBB5; inhibition, % at 4.4 µM; hit rate 0.31% among 370,000; in the data active means inhibition above about 13%
# ASAP1 inh: blocks human ASAP1-stimulated Arf1 GTP hydrolysis. hit rate 0.19% among 360,000. Q9ULH1. GDP FP detection. inhibition, % at 16.5 µM; in the data active means inhibition above about 25%;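 further: 0% = vehicle with enzyme and substrate and 100% = no enzyme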
# UHRF1 MBD2 ctr: UHRF1 methyl-DNA binding inhibition; Q96T88; UHRF1 binding to methylated oligo, TR-FRET; inhibition, % at 4.4 µM; hit rate 0.75% among 370,000; AID 687016; in the data active means inhibition above about 21%;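 further: UHRF1 SRA domain binding a hemimethylated CpG hairpin DNA probe; 0% = median of test compound wells and 100% = reference inhibitor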
# Target sequence (Q96T88 whole entry, looked up, the tested form may be a part): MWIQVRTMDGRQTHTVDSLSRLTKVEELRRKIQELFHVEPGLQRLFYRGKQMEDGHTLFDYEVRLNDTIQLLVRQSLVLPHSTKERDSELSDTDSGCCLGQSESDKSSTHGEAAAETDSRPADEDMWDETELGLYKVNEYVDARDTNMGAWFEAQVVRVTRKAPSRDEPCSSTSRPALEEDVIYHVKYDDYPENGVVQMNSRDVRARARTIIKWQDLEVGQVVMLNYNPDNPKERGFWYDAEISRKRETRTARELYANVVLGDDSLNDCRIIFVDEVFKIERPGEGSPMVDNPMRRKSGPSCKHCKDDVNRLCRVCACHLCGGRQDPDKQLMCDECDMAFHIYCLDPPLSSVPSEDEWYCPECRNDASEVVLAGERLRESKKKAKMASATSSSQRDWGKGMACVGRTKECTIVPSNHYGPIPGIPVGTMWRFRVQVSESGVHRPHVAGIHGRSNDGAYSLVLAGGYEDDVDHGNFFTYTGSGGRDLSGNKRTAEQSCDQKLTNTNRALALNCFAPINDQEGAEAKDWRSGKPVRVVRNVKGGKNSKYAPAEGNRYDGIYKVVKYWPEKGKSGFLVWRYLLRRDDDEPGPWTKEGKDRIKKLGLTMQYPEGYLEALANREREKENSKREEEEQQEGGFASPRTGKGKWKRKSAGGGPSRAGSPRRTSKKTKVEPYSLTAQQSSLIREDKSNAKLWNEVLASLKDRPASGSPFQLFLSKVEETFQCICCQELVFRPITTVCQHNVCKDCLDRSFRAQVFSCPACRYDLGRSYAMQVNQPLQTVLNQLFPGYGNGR
# ARFGAP1 inhibitor: inhibitors of rat ARFGAP1 | Arfgap1-stimulated ARF1 GTP hydrolysis, GDP FP detection | Q62848 | AID 651572 | inhibition, % at 16.5 µM | hit rate 0.26% among 360,000;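 active means inhibition above a per-plate limit, mean inhibition of low control wells plus 3 SD, cut at about 25% in these data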;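 further: 0% = DMSO wells with enzyme and 100% = wells lacking Arfgap1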
#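 System: truncated rat Arfgap1 GAP domain / Benchmarks: high control wells lacking Arfgap1, low control full reaction with DMSO / Times: compound-enzyme preincubation 20 min, reaction 120 min, detection 60 min, 25 °C / Repeats: one replicate per compound / Also added: human ARF1(Δ1-17)-GTP substrate / Measured by: Tracer-displacement fluorescence polarization with EDTA stop, 620/688 nm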
# Starred values were filed as active, the others as inactive; · = no result shown.
SMILES,LEDGF integ inh,TDP2 inh,MBD2 DNA inh,ASAP1 inh,UHRF1 MBD2 ctr,ARFGAP1 inhibitor
CCOC(=O)CC[C@@]1(C(=O)OCC)C[C@@H](CC(=O)NCc2cccc3ccccc23)C(=O)N2CCCC=C21,-2,1,1,·,0,·
COc1ccccc1N1CCN(S(=O)(=O)c2ccc3c(c2)NC(=O)C(C)C(=O)N3)CC1 (centres undefined),3,-12,3,0,3,0
CO/N=C/C(=N\Nc1ccccc1)C(=O)c1ccccc1,-1,4,-3,8,-3,8
CCOCC(=O)NC(=O)N1C[C@H]2CON(C)[C@H]2C[C@H]1c1ccc(OC)cc1,5,4,1,·,0,·
CSc1ccc(S(=O)(=O)NCC(=O)OC(C)C(=O)NCc2ccccc2)cc1[N+](=O)[O-] (centres undefined),0,10,2,-2,27*,8
O=C(O)CN1C(=O)C2C3CC(C2C1=O)C1C(c2ccccc2)c2sc(=O)[nH]c2SC31 (centres undefined),4,19,-6,-2,-2,4
COC(=O)c1ccc2nc(-c3ccc(Cl)cc3)c(Cc3ccccc3)n2c1,-1,2,2,-13,23*,0
CN(C)CC(=O)N[C@@H]1C[C@@H]2O[C@@H](CO)CC[C@@H]2O[C@@H]1CCc1ccc(C2=CCCCC2)cc1,1,-1,2,·,3,·
O=C(N/N=C\C=C\c1ccc2c(c1)OCO2)c1cccnc1,-2,-12,-4,-13,33*,-5
CC(=O)N=C1SC2CS(=O)(=O)CC2N1c1c(Cl)cccc1Cl (centres undefined),-2,0,-2,-4,24*,-3
O=c1c2ccccc2nc2n1C(CSCc1ccc(Cl)cc1Cl)CS2 (centres undefined),2,3,8,12,22*,6
CCS(=O)(=O)N1CCN(c2ccc(S(=O)(=O)N3CCOCC3)cc2)CC1,-3,-2,5,-10,31*,9
COc1ccccc1Cc1c(-c2ccc(Cl)cc2)nc2ccc(C)cn12,-1,-5,5,-5,21*,-3
CCOC(=O)c1[nH]c(C)c(C(=O)Nc2ccc(F)cc2)c1C,-6,1,2,7,-3,-11
CCCc1nc2ccc(Cl)cn2c1Cc1ccccc1OC,4,-19,5,4,18,1
CCOc1ccccc1OCC(=O)Nc1cc(S(=O)(=O)N2CCCCC2)ccc1N1CCN(CC)CC1,1,-4,2,3,-2,7
CCOc1ccc(NC(=O)CN(C)C(=O)c2ccccc2OCc2cccc(C)c2)cc1OCC,4,0,0,9,3,4
Cc1cc(C)c2nc(NNC(=O)c3ccc(S(=O)(=O)N4CC(C)CC(C)C4)cc3)sc2c1 (centres undefined),15*,-11,5,7,-2,-5
O=C1C=C(C2CCCCC2)C(=O)c2ccccc21,3,8,0,10,7,-2
Cc1ccc(S(=O)(=O)Nc2cncnc2NS(=O)(=O)c2ccc(C)cc2)cc1,-1,-10,6,6,42*,0
CC(C)=CCOc1ccc2c(C)c(CC(=O)N3C[C@H]4C[C@@H](C3)c3cccc(=O)n3C4)c(=O)oc2c1C,3,2,0,6,35*,6
CC(OC(=O)C1=NN(c2ccccc2)C(=O)CC1)C(=O)NC1CCCCC1C (centres undefined),3,4,1,-9,48*,-4
COC(=O)[C@H](C(C)C)N(Cc1cn(Cc2ccccc2)nn1)S(=O)(=O)c1ccccc1Br,8,0,-7,·,-1,·
O=C(C[C@H]1C(=O)N(C2CCCCC2)C[C@@H]1c1ccccc1)Nc1ccc(Br)cc1,10,6,12,2,22*,10
O=C1N=C(N2CCCC2C(=O)O)S/C1=C\c1ccco1 (centres undefined),27*,10,-4,-4,16,0
SMILES,LEDGF integ inh,TDP2 inh,MBD2 DNA inh,ASAP1 inh,UHRF1 MBD2 ctr,ARFGAP1 inhibitor
CC(C)(C)OC(=O)N1CCCC1C(=O)O (centres undefined),5,-14,3,0,3,-1
C/C(=N\Nc1ccc(Cl)c(C(=O)O)c1)c1ccc[nH]1,7,-6,5,-8,23*,-5
Cc1ccc(Cn2cc(CN3[C@H](c4ccccc4)COc4cc(Br)ccc4S3(=O)=O)nn2)cc1,0,0,-3,·,-1,·
COc1ccccc1NS(=O)(=O)c1cccc(NC(=O)Nc2ccc(Cl)cc2)c1,5,-21,4,22,26*,6
CCC/C(=N\NC(=O)c1cccc(C)c1)c1ccccc1,4,-5,0,-10,33*,3
CC(C)CN1C[C@@H]2CSCCS(=O)(=O)N2C1=O,-2,6,6,·,-1,·
O=S(=O)(N1CCCCC1)n1c(Cc2ccccc2)nc2ccccc21,0,0,5,14,35*,-3
COc1ccc2c(c1)N=CN1CCc3c([nH]c4ccccc34)C3=NCC[C@@]321,-5,1,5,·,0,·
O=S(=O)(Nc1cccc(S(=O)(=O)N2CCCC2)c1)c1ccc(Br)cc1,1,-4,0,-2,0,-11
O=C(Cn1cnc2c(NCc3ccccc3)ncnc21)NCc1ccc2[nH]ccc2c1,-1,2,6,5,24*,2
CCCCCCCCN1C(=O)[C@@H](CC(=O)NCC2CCCCC2)C[C@@]2(C(=O)OC)C1=C[C@H](C(C)C)O[C@@H]2C1CC1,0,-8,-5,·,1,·
COc1cccc(NC(=S)N(CCN(C)C)Cc2cccs2)c1,1,-1,8,-4,21*,-3
COC(=O)c1c(NC(=O)C2CCCCC2)sc2c1CCN(C(C)C)C2,-2,1,4,5,3,0
NC(Cc1c[nH]c2ccccc12)C(=O)NCc1ccccc1 (centres undefined),7,-3,-2,-1,25*,1
CN(Cc1ccccc1)S(=O)(=O)c1cccc(C(=O)OCc2ccccc2Cl)c1,0,-4,1,·,-1,·
Cc1ccc(NC(=O)CCS(=O)(=O)c2ccccc2)cc1C,-1,11,4,·,1,·
Cc1ccc(C)c(NC(=O)CN2C(=O)NC(C)(c3ccc4c(c3)OCCO4)C2=O)c1 (centres undefined),-1,-11,-5,-1,70*,8
COc1cc(C=NNC(=O)CN2CCN(Cc3ccc(C)cc3)CC2)cc(OC)c1O,-3,-4,-1,·,-1,·
O=C(CSc1nc2ccc(Nc3nc(N4CCOCC4)nc(N4CCOCC4)n3)cc2s1)Nc1ccccc1,-2,10,0,-1,6,0
COc1ccccc1OCC(=O)Nc1cc(S(=O)(=O)N2CCCCC2)ccc1N1CCCCC1,-2,3,10,-1,27*,8
O=C(c1cccc(NS(=O)(=O)c2cccc(F)c2)c1)N1CCCC1,-4,14,4,-3,21*,2
O=C(c1n[nH]c(=O)c2ccccc12)N1CCN(c2ccccc2Cl)CC1,-2,1,-5,-14,-2,-10
Cc1c(CC(=O)O)c(=O)oc2cc3oc4c(c3cc12)CCCC4,-2,1,0,2,26*,14
